# Where two headings read alike, the source gives them in different places.
# Assays:
# [1] = biological target: complex C (poly(U)-programmed E. coli ribosomes), wild-type (Escherichia coli, UniProt P60723+P61175); format: binding; conditions: for Kd: Wild-type; for Kd / koff: 4.5 mM Mg^2+, 150 mM NH4^+; for koff: read-out: koff,T, Wild-type
# [2] = test system: complex C containing ribosomes with mutated 23S rRNA U2609C; experiment: Kinetics of telithromycin binding to complex C by competition with tylosin; set-up: species or system Escherichia coli
# [3] = biological target: complex C containing ribosomes with mutated 23S rRNA U754A (Escherichia coli, UniProt P60723+P61175); experiment: as above; conditions: for Kd: U754A, 4.5 mM Mg^2+, 150 mM NH4^+
# [4] = biological target: complex C containing ribosomes mutated in ribosomal protein L22: Δ82–84 (Escherichia coli, UniProt P60723+P61175, DEL82-84); experiment: as above; conditions: for Kd: L22: Δ82–84, 4.5 mM Mg^2+, 150 mM NH4^+
# [5] = biological target: complex C containing ribosomes mutated in ribosomal protein L4: Lys63Glu (Escherichia coli, UniProt P60723+P61175, K63E); experiment: as above; conditions: for Kd: L4: Lys63Glu, 4.5 mM Mg^2+, 150 mM NH4^+
# [6] = test system: 23S rRNA of complex C prepared from E. coli ribosomes; experiment: Footprinting; format: binding, Escherichia coli
# How it was run: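 Complex C (10 pmol; 100 nM) is incubated at 25°C in buffer B (50 mM HEPES/KOH pH 7.2, 4.5 mM Mg acetate, 150 mM NH4Cl, 5 mM DTT), optionally with 100 µM spermine. […] Probing uses DMS, kethoxal or CMCT, with 23S rRNA read by primer extension on 6% polyacrylamide/7 M urea gels. Band intensity is normalized to the no-compound control; means of three runs.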
# [7] = biological target: T1, complex C prepared from E. coli ribosomes (PTase activity) (Escherichia coli, UniProt P60723+P61175); experiment: Puromycin reaction; format: biochemical; conditions: 2 μΜ telithromycin, 200 μΜ puromycin, buffer A, 25°C
# How it was run: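 Complex C from E. coli ribosomes reacts with 200 µM puromycin at 25°C in buffer A (100 mM Tris/HCl pH 7.2, 4.5 mM Mg acetate, 150 mM NH4Cl), alone or with 2 µM test compound or 2 µM tylosin. AcPhe-puromycin formation is followed over time. Means of three independent experiments.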
# wild-type E. coli cells = experiment: Sensitivity to telithromycin of E. coli cells; format: cell-based; conditions: Escherichia coli, read-out: IC50 (growth inhibition)
# How it was run: (§1)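 Preculture at OD560 0.700 is diluted into LB and grown at 37°C with or without test compound, until the untreated culture reaches OD560 0.700. IC50 is the concentration that lowers OD to halfway between 0.700 and the bottom plateau of the dose curve. Means of three independent experiments.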
# [8] = test system: E. coli mutant L4: Lys63Glu; experiment: Sensitivity to telithromycin of E. coli cells; format: cell-based; conditions: Escherichia coli, read-out: IC50 (growth inhibition)
# How it was run: as §1
# E. coli mutant U754A = experiment: Sensitivity to telithromycin of E. coli cells; format: cell-based; conditions: Escherichia coli, MUTANTU754A, read-out: IC50 (growth inhibition)
# How it was run: as §1
# E. coli mutant U2609C = experiment: Sensitivity to telithromycin of E. coli cells; format: cell-based; conditions: Escherichia coli, MUTANTU2609C, read-out: IC50 (growth inhibition)
# How it was run: as §1
# [9] = test system: E. coli mutant L22: Δ82–84; experiment: Sensitivity to telithromycin of E. coli cells; format: cell-based; conditions: Escherichia coli, read-out: IC50 (growth inhibition)
# How it was run: as §1
# [10] = biological target: T1, complex C prepared from E. coli ribosomes (PTase activity); conditions: 4.5 mM Mg^2+ and 150 mM NH4^+; cited from earlier work
# [11] = C*T (final site), 4.5 mM Mg^2+ 150 mM NH4^+
# [12] = C*T (final site), 4.5 mM Mg^2+ 150 mM NH4^+ 100 μΜ spermine
# [13] = CT (initial site, 5 s), 4.5 mM Mg^2+ 150 mM NH4^+
# [14] = CT (initial site, 5 s), 4.5 mM Mg^2+ 150 mM NH4^+ 100 μΜ spermine
compound,measurement,setting,value
CC[C@H]1OC(=O)[C@H](C)C(=O)[C@H](C)[C@@H](O[C@@H]2O[C@H](C)C[C@H](N(C)C)[C@H]2O)[C@](C)(OC)C[C@@H](C)C(=O)[C@H](C)[C@H]2N(CCCCn3cnc(-c4cccnc4)c3)C(=O)O[C@]12C [telithromycin],Reversal of inactivation of complex C by tylosin,"[1]; 4 μΜ tylosin, telithromycin >10 μΜ",entirely reversed
same,"Decrease of kon,T value by polyamines",[1]; 100 μΜ spermine or 50 μΜ spermine and 2 mM spermidine vs no polyamines,83%
same,Kd,"[1]; K*T, 50 μΜ spermine, 2 mM spermidine",75.7 ± 8.8 nM
same,Kd,"[1]; K*T, 100 μΜ spermine",91.4 ± 11.2 nM
same,Kd,"[1]; KT, 50 μΜ spermine, 2 mM spermidine",1714 ± 13 nM
same,Kd,"[1]; KT, 100 μΜ spermine",2500 ± 185 nM
same,Kd,"[1]; KT, initial low-affinity site",500 ± 44 nM
same,koff.T lower than the rate constant for drop off (Lovmar et al.),[1]; compared with drop off rate constant of ref 3,10 times
same,Increase of KT* value by polyamines,[1]; polyamine buffer vs no polyamines,10 fold
same,Decrease in the affinity of telithromycin for the initial site by spermine,[1]; presence of spermine,5 fold
same,koff,[1],0.000137 s⁻¹
same,koff,[1]; 100 μΜ spermine,4.83e-05 s⁻¹
same,Enhancement of overall constant Κ*T by mutation,[2]; U2609C vs wild-type,20 fold
same,"koff,T","[2]; U2609C, 4.5 mM Mg^2+, 150 mM NH4^+",0.0395 ± 0.0031 min^_1
same,Kd,"[2]; read-out: K*T, U2609C, 4.5 mM Mg^2+, 150 mM NH4^+",148 ± 18.9 nM
same,Kd,"[2]; read-out: KT, U2609C, 4.5 mM Mg^2+, 150 mM NH4^+",536 ± 43 nM
same,Kd,[3]; K*T,22.6 ± 3.22 nM
same,Kd,[3]; KT,604 ± 45 nM
same,"Effect of mutation on koff,T constant",[3]; U754A vs wild-type,doubling
same,Kd,[4]; K*T,210 ± 30.9 nM
same,Kd,[4]; KT,530 ± 42 nM
same,"Enhancement in dissociation rate constant koff,T by mutation",[4]; L22: Δ82–84 vs wild-type,about 4 fold
same,Increase in overall dissociation constant K*T by mutation,[4]; L22: Δ82–84 vs wild-type,25 fold
same,"Reduction in association rate constant kon,T by mutation",[4]; L22: Δ82–84 vs wild-type,10 fold
same,koff,"[4]; read-out: koff,T",0.0005 s⁻¹
same,Kd,[5]; K*T,12 ± 2.67 nM
same,Kd,[5]; KT,470 ± 48 nM
same,koff,"[5]; read-out: koff,T",0.000127 s⁻¹
same,Relative reactivity of 23S rRNA residue A752 (ratio to complex C),[6]; [11],"0.30 ± 0.02 ^*^, **"
same,Relative reactivity of 23S rRNA residue A789 (ratio to complex C),[6]; [11],0.89 ± 0.08
same,Relative reactivity of 23S rRNA residue A2058 (ratio to complex C),[6]; [11],0.25 ± 0.03 ^*
same,Relative reactivity of 23S rRNA residue A2059 (ratio to complex C),[6]; [11],0.42 ± 0.03 ^*
same,Relative reactivity of 23S rRNA residue A2062 (ratio to complex C),[6]; [11],1.28 ± 0.15 ^*
same,Relative reactivity of 23S rRNA residue C2611 (ratio to complex C),[6]; [11],0.60 ± 0.08 ^*
same,Relative reactivity of 23S rRNA residue G2505 (ratio to complex C),[6]; [11],0.78 ± 0.11 ^*
same,Relative reactivity of 23S rRNA residue U790 (ratio to complex C),[6]; [11],"0.85 ± 0.08 ^*^, **"
same,Relative reactivity of 23S rRNA residue U2609 (ratio to complex C),[6]; [11],"0.72 ± 0.04 ^*^, **"
same,Relative reactivity of 23S rRNA residue A752 (ratio to complex C),[6]; [12],0.87 ± 0.07 ^*
same,Relative reactivity of 23S rRNA residue A789 (ratio to complex C),[6]; [12],0.93 ± 0.08
same,Relative reactivity of 23S rRNA residue A2058 (ratio to complex C),[6]; [12],"0.38 ± 0.02 ^*^, **"
same,Relative reactivity of 23S rRNA residue A2059 (ratio to complex C),[6]; [12],"0.57 ± 0.03 ^*^, **"
same,Relative reactivity of 23S rRNA residue A2062 (ratio to complex C),[6]; [12],1.15 ± 0.14
same,Relative reactivity of 23S rRNA residue C2611 (ratio to complex C),[6]; [12],0.97 ± 0.05
same,Relative reactivity of 23S rRNA residue G2505 (ratio to complex C),[6]; [12],0.85 ± 0.06 ^*
same,Relative reactivity of 23S rRNA residue U790 (ratio to complex C),[6]; [12],0.93 ± 0.08**
same,Relative reactivity of 23S rRNA residue U2609 (ratio to complex C),[6]; [12],0.90 ± 0.08
same,Relative reactivity of 23S rRNA residue A752 (ratio to complex C),[6]; [13],0.65 ± 0.05
same,Relative reactivity of 23S rRNA residue A789 (ratio to complex C),[6]; [13],0.78 ± 0.07
same,Relative reactivity of 23S rRNA residue A2058 (ratio to complex C),[6]; [13],0.20 ± 0.02
same,Relative reactivity of 23S rRNA residue A2059 (ratio to complex C),[6]; [13],0.38 ± 0.03
same,Relative reactivity of 23S rRNA residue A2062 (ratio to complex C),[6]; [13],1.33 ± 0.18
same,Relative reactivity of 23S rRNA residue C2611 (ratio to complex C),[6]; [13],0.60 ± 0.09
same,Relative reactivity of 23S rRNA residue G2505 (ratio to complex C),[6]; [13],0.65 ± 0.09
same,Relative reactivity of 23S rRNA residue U790 (ratio to complex C),[6]; [13],0.60 ± 0.07
same,Relative reactivity of 23S rRNA residue U2609 (ratio to complex C),[6]; [13],0.95 ± 0.07
same,Relative reactivity of 23S rRNA residue A752 (ratio to complex C),[6]; [14],0.75 ± 0.05
same,Relative reactivity of 23S rRNA residue A789 (ratio to complex C),[6]; [14],0.82 ± 0.08
same,Relative reactivity of 23S rRNA residue A2058 (ratio to complex C),[6]; [14],0.30 ± 0.01
same,Relative reactivity of 23S rRNA residue A2059 (ratio to complex C),[6]; [14],0.45 ± 0.05
same,Relative reactivity of 23S rRNA residue A2062 (ratio to complex C),[6]; [14],1.20 ± 0.14
same,Relative reactivity of 23S rRNA residue C2611 (ratio to complex C),[6]; [14],0.98 ± 0.05
same,Relative reactivity of 23S rRNA residue G2505 (ratio to complex C),[6]; [14],0.72 ± 0.07
same,Relative reactivity of 23S rRNA residue U790 (ratio to complex C),[6]; [14],0.70 ± 0.07
same,Relative reactivity of 23S rRNA residue U2609 (ratio to complex C),[6]; [14],0.97 ± 0.07
same,Inhibition of AcPhe-puromycin synthesis,[7],fails to inhibit
same,IC50,wild-type E. coli cells,4 ± 0.8 µg/mL
same,IC50,[8],12 ± 2.1 µg/mL
same,IC50,E. coli mutant U754A,14.8 ± 2.5 µg/mL
same,IC50,E. coli mutant U2609C,41.6 ± 4.3 µg/mL
same,IC50,[9],50 ± 6.5 µg/mL
CC[C@H]1OC(=O)C[C@@H](O)[C@H](C)[C@@H](O[C@@H]2O[C@H](C)[C@@H](O[C@H]3C[C@@](C)(O)[C@@H](O)[C@H](C)O3)[C@H](N(C)C)[C@H]2O)[C@@H](CC=O)C[C@@H](C)C(=O)/C=C/C(C)=C/[C@@H]1CO[C@@H]1O[C@H](C)[C@@H](O)[C@@H](OC)[C@H]1OC [tylosin],Inhibition of AcPhe-puromycin synthesis,[10],inhibits

# From article PMC3367204 (Nucleic Acids Research, 2012)
